MOR-DOR ag: agonists of human mu-delta opioid receptor heterodimerization; P35372+P41143; cells, OPRM1-OPRD1 heterodimerization, luminescence; activation, % at 9.3 µM; hit rate 0.3% among 340,000; AID 504326; in the data active = activation above about 18%
MOR-DOR inv ag-1: inverse agonists of human mu-delta opioid receptor heterodimerization; P35372+P41143; cell-based MOR-DOR heterodimer luminescence, inverse agonism; inhibition, % at 9.3 µM; hit rate 0.21% among 340,000; in the data active = inhibition above about 22%, passing the limit was not always enough
HTR5A ag ctr: counter-screen for OPRM1-OPRD1 agonists: human HTR5A agonism; HTR5A agonist assay, luminescence, cell-based; activation, % at 9.3 µM; hit rate 0.61% among 340,000; AID 504692; in the data active = activation mostly above about 9.5%, no sharp cut-off; inactive = mostly below about 7.6%
Target sequence (P47898 whole entry, looked up): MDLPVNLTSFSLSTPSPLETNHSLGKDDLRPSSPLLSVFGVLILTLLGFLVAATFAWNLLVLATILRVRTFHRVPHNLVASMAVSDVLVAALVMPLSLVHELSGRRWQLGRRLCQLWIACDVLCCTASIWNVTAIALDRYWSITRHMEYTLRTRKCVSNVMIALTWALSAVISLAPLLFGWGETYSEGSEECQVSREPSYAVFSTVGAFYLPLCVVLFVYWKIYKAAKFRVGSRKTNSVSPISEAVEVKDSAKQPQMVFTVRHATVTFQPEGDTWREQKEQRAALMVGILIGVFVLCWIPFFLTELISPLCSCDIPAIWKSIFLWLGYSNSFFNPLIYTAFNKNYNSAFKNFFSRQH
Hep lipid drop: hepatic lipid droplet formation modulation | AID 1656 | inhibition, % at 6.5 µM | AML12 mouse hepatocytes, oleate lipid droplets, BODIPY imaging | hit rate 0.4% among 240,000;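 active = lipid droplet intensity inhibited by at least 50%, with more than 500 cells counted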
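Test system: AML12 hepatocytes (mouse); reagent: oleate loading, 100 µM; dosing: one dose, 6.5 µM compound; incubation: overnight exposure; signal: fluorescence imaging, 20x objective, two fields per well; read-out basis: % inhibition of corrected integrated BODIPY droplet signal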
HTR5A inv ctr: inverse agonist of human HTR5A in OPRM1-OPRD1 counter-screen. P47898. inhibition, % at 9.3 µM. AID 504634. HTR5A cell line, luminescence, inverse agonism. hit rate 0.083% among 340,000; in the data active = inhibition mostly above about 23%, no sharp cut-off; inactive = mostly below about 18%
MOR-DOR inv ag-2: inverse agonist of OPRM1-OPRD1 heterodimerization in HTR5A counter-screen; shares compounds with HTR5A inv ctr; U2OS counter-screen cells, complementation luminescence; inhibition, % at 9.3 µM; 190 tested, under 10 active
HTR5A inv confrm: HTR5A (human) inverse agonism, confirmation | shares compounds with HTR5A inv ctr | HTR5A-expressing cells, luminescence | inhibition, % at 9.3 µM | 190 tested, under 10 active
Of the large screens only hits and unclear results are named; the others gave an inactive call (follow-up assays come after a bar, where shown). This is a sample that favours compounds with a hit; in the whole collection about 1.4% have one here. Unless noted, the rule behind the calls is not given here.

CCN(CC)c1ccc(/C=N/Nc2ccccc2)c(O)c1	HTR5A inv ctr 45 (no result: Hep lipid drop) | MOR-DOR inv ag-2 inactive | HTR5A inv confrm inactive
CCN(CC(=O)Nc1ccc2c(c1)OCCO2)C(=O)c1cc(Cl)nc2ccccc12	HTR5A inv ctr 33 (no result: Hep lipid drop) | MOR-DOR inv ag-2 inactive | HTR5A inv confrm inactive
O=C(CSc1nc2ccccc2[nH]1)N1CCN(c2ccccc2)CC1	none (no result: Hep lipid drop)
c1ccc(-[n+]2nc(Nc3cccc4ccccc34)sc2-c2c3ccccc3cc3ccccc23)cc1	none (no result: Hep lipid drop)
COc1ccc(-n2c(-c3ccc(Cl)cc3)c[nH]c2=S)cc1	HTR5A inv ctr 38 | MOR-DOR inv ag-2 33 | HTR5A inv confrm inactive
CCOc1ccc(NC(=S)NC(=O)c2c(Br)cnn2C)c([N+](=O)[O-])c1	HTR5A inv ctr 36 | MOR-DOR inv ag-2 inactive | HTR5A inv confrm inactive
CC(C)Cn1c(N)c(S(=O)(=O)c2cccs2)c2nc3ccccc3nc21	HTR5A inv ctr 38 | MOR-DOR inv ag-2 inactive | HTR5A inv confrm inactive
O=C(NCc1nnc(SCC(=O)N2CCCC2)o1)c1ccccc1	HTR5A inv ctr 45 | MOR-DOR inv ag-2 inactive | HTR5A inv confrm inactive
COc1ccc(Br)cc1/C=N/NC(=O)c1cc(Br)ccc1O	none (no result: MOR-DOR ag, MOR-DOR inv ag-1, HTR5A ag ctr, HTR5A inv ctr)
Cc1cc(O)c(NC(=S)NC(=O)c2ccc(-c3ccc(Cl)cc3)o2)cc1C	HTR5A inv ctr 65 | MOR-DOR inv ag-2 inactive | HTR5A inv confrm inactive
CC(OC(=O)c1ccccn1)C(=O)Nc1ccc(C(F)(F)F)cc1 (stereo not given)	none (no result: Hep lipid drop)
O=C(NNc1ccc([N+](=O)[O-])cn1)Nc1ccc(N=Nc2ccccc2)cc1	HTR5A inv ctr 36 (no result: Hep lipid drop) | MOR-DOR inv ag-2 inactive | HTR5A inv confrm inactive
NC(=NCc1ccccc1)C(N=Nc1ccccc1)C(=O)NCc1ccccc1 (stereo not given)	HTR5A inv ctr 30 (no result: Hep lipid drop) | MOR-DOR inv ag-2 inactive | HTR5A inv confrm inactive
Cc1ccc(CN2C(=O)C(CC(C)C)Nc3ncnc(N4CCN(c5ccccn5)CC4)c32)cc1 (stereo not given)	none (no result: Hep lipid drop)
CN(CC(=O)Nc1cccc(F)c1)C(=O)c1ccc(-n2cncn2)c([N+](=O)[O-])c1	none (no result: Hep lipid drop)
O=C1N[C@@H](Cc2ccccc2)COC(=O)[C@H](Cc2ccc(F)cc2)CC/C=C/C[C@@H]1CC(=O)N(CCO)Cc1ccccc1	HTR5A inv ctr 37 (no result: Hep lipid drop) | MOR-DOR inv ag-2 inactive | HTR5A inv confrm inactive
COc1ccc(Cc2n[nH]c(=S)n2NC(=O)Nc2ccc(Cl)c(Cl)c2)cc1	none
Nc1cccc2nsnc12	none
CCCOc1cccc(C(=O)N/N=C/c2ccoc2)c1	HTR5A inv ctr 45 | MOR-DOR inv ag-2 inactive | HTR5A inv confrm inactive
Oc1c(C(Nc2ccccn2)c2cccnc2)cc(Cl)c2cccnc12 (stereo not given)	HTR5A inv ctr 54 | MOR-DOR inv ag-2 56 | HTR5A inv confrm 77
CCOc1ccccc1NC(=O)c1ccc(OCC(=O)N2CCOCC2)c(OC)c1	none (no result: Hep lipid drop)
COc1ccc(CCNC(=O)c2ccc(CNS(=O)(=O)c3cc(C)ccc3C)cc2)cc1OC	none
O=c1cc(CSc2nc3ccccc3c(=O)[nH]2)c2ccc(O)cc2o1	none
O=C(COC(=O)CCc1nc2ccccc2s1)NC(=O)NCc1ccco1	none
C=CCn1c(Cc2cccs2)nnc1SCC(=O)Nc1ccc(OC)c(OC)c1	none
O=C(c1ccc(Cl)c(S(=O)(=O)N2CCCCCC2)c1)N1CCCCC1	none
O=C(NCc1cccc(F)c1F)C1CCC(=O)N(C2CCCCCC2)C1 (stereo not given)	none
CCCN(Cc1nnc(-c2cccs2)o1)C(=O)CN1C(=O)NC2(CCCCC2C)C1=O (stereo not given)	none (no result: Hep lipid drop)
CCOC(=O)c1c(N)n(C2CC(C)(C)NC(C)(C)C2)c2nc3ccccc3nc12	HTR5A inv ctr 37 (no result: Hep lipid drop) | MOR-DOR inv ag-2 inactive | HTR5A inv confrm inactive
COc1ccc(OC)c(S(=O)(=O)Nc2ccccc2C(=O)N2CCCCC2)c1	HTR5A inv ctr 45 (no result: Hep lipid drop) | MOR-DOR inv ag-2 inactive | HTR5A inv confrm inactive
O=C(CN1C(=O)C2C3C=CC(C3)C2C1=O)OCC(=O)c1ccc([N+](=O)[O-])cc1 (stereo not given)	none
O=[N+]([O-])c1cccc(C=NNc2ccc3ccccc3n2)c1O	HTR5A inv ctr 35 (no result: Hep lipid drop) | MOR-DOR inv ag-2 inactive | HTR5A inv confrm 47

Bioassay records as filed in PubChem BioAssay.
